# Screening data (PubChem BioAssay)
# KCNQ1 inh – inhibitors of human KCNQ1 potassium channel | hit rate 1.3% among 310,000 | P51787 | B-score at 10 µM | CHO-K1 KCNQ1, FluxOR thallium flux fluorescence; hits give high values;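 active = compounds whose thallium flux B-score, printed positive for inhibition, exceeds three library SD while starting fluorescence stays within three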;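 also: channel opened by potassium depolarization with thallium stimulus after 20 min compound exposure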
# KCNK3 block – human KCNK3 channel inhibition, primary screen; CHO-KCNK3 thallium flux, FluxOR fluorescence; hits give low values; B-score at 10 µM; hit rate 0.84% among 340,000; AID 602410;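 active = B-score under library mean minus 4 SD, starting fluorescence ratio at most library mean plus 5 SD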;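 also: more negative B-score means stronger inhibition of thallium flux through KCNK3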
# Target sequence (O14649 whole entry, looked up): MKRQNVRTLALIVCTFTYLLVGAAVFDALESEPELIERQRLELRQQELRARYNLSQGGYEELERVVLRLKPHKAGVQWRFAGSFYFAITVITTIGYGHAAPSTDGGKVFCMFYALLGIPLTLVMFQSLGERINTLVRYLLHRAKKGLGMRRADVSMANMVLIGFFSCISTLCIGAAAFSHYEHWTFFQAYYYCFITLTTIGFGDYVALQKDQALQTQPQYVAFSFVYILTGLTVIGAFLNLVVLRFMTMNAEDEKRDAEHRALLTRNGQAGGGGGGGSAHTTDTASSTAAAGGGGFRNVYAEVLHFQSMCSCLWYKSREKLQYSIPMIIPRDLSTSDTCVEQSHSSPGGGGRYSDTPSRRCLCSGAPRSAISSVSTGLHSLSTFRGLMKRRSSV
# KCNK9 inh – blocks the human KCNK9 two-pore domain potassium channel. HEK293 KCNK9, FluxOR thallium flux fluorescence; hits give low values. B-score at 10 µM. hit rate 1.2% among 310,000;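 active = ratio B-score over 3 SD below the library mean, with starting fluorescence within 5 SD of its mean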;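 also: negative B-score means less thallium flux so channel inhibition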
# KCNQ1 act – potentiators or activators of human KCNQ1 potassium channel | P51787 | CHO-K1 KCNQ1, thallium flux FluxOR fluorescence; hits give high values | B-score at 10 µM | hit rate 0.35% among 310,000;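 active = fluorescence ratio B-score, a plate-corrected score, at least three library SD, with initial intensity B-score within 5 SD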
#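 Assay system: CHO-K1 cells stably expressing KCNQ1; Medium: assay buffer with matched DMSO; Also added: K+/Tl+ depolarizing stimulus; Dosing: single dose; Timing: dye 90 min, compound 20 min, room temperature; Measured by: kinetic FluxOR thallium fluorescence, 10-s 1-Hz baseline, 110-s post-stimulus read; Read-out: peak-minus-minimum fluorescence over initial fluorescence, negative-control normalized, B-scored.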
# hERG protect – hERG (human) protection from proarrhythmic block | CHO-hERG, FluxOR thallium flux, dofetilide IC70 present | activation (rescue from dofetilide block), less the hit threshold, % at 10 µM | hit rate 0.51% among 310,000 | AID 1511;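 active = activation above the mean of controls blocked by dofetilide plus 5 SD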;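 also: thallium influx through hERG after potassium depolarization seen as dye fluorescence rise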
# KCNK9 inh conf – human KCNK9 inhibitor confirmation. shares compounds with KCNK9 inh. HEK293 KCNK9 cells, FluxOR thallium flux fluorescence. inhibition, % at 10 µM. hit rate 43% among 4,900. AID 492992;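 active = thallium signal inhibited by more than 5 SD of the compound-free buffer control wells, on both duplicate plates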;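 also: 0% = assay buffer control wells without compound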
# Kir21 sel – mouse Kir2.1 off-target activity of KCNK9 modulators; shares compounds with KCNK9 inh; Kir2.1 cells, FluxOR thallium flux fluorescence; inhibition, % at 10 µM; hit rate 4% among 4,900;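 active = thallium signal drop more than 5 SD beyond the mean of the no-compound control wells, seen in both duplicate plates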;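 also: signal is fluorescence rise after thallium addition divided by baseline fluorescence; plate controls were assay buffer only for no effect and full block by chlorpromazine control for full effect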
# HEK293 Tl ctr – second check of KCNK9 modulator effects in non-induced HEK293 cells; inhibition, % at 10 µM; FluxOR thallium flux; hit rate 40% among 4,900; shares compounds with KCNK9 inh; AID 492997;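 active = thallium signal drop beyond 5 SD of the untreated control mean, on both duplicate plates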;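 also: plate controls were buffer only IC0 wells for no effect and SID17386958 at its maximal inhibitory level for full effect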
# The depositor's hits bear a star; i = inactive; · = not tested or not shown. Shown are actives, neighbours in structure and some others; about 3.1% of the full set was active somewhere.
SMILES,KCNQ1 inh,KCNK3 block,KCNK9 inh,KCNQ1 act,hERG protect,KCNK9 inh conf,Kir21 sel,HEK293 Tl ctr
CCOc1ccccc1OCCN1CCC(Cc2ccccc2)CC1,i,i,i,i,-12,i,i,i
O=C1[C@@H]2[C@@H]3C[C@@H]([C@H]4ON=C(c5ccc(Cl)cc5)[C@@H]34)[C@@H]2C(=O)N1C1CCCCC1,i,i,i,i,-6,i,i,i
CCn1cc(CN2CCc3c([nH]c4ccccc34)C2c2cccc(OC)c2)c(C)n1 (stereo unspecified),i,i,i,i,-10,·,·,·
CCCCNC(=S)N/N=C/C1=CCC2CC1C2(C)C (stereo unspecified),i,i,i,i,4,i,i,i
O=C(O)C(C=C(Cl)Cl)N1CCOCC1 (stereo unspecified),·,i,·,·,·,·,·,·
N#Cc1c(-c2ccc(Cl)cc2)c(-c2ccc(Cl)cc2)nn(CCO)c1=O,·,i,·,·,·,·,·,·
Cc1ccccc1Cn1nc(C)c(NC(=O)c2noc3c2CCc2ccccc2-3)c1C,i,i,i,i,-12,i,i,i
COc1ccc(C(=O)NC(=S)Nc2ccc(CN3CCOCC3)cc2)cc1Cl,i,i,i,i,-14,i,i,i
COc1cc2c(cc1OC)CN(C(=O)c1ccc(-c3ccccc3)cc1)CC2,i,i,i,i,-14,·,·,·
Cc1csc(=O)n1CCC(=O)OCC(=O)c1c(N)n(CC(C)C)c(=O)n(C)c1=O,i,i,i,i,-21,·,·,·
COC(=O)c1ccc(NC(=O)CN2C(=O)CC(C)S(=O)(=O)c3ccccc32)cc1 (stereo unspecified),i,i,i,i,-9,·,·,·
O=C(NCCCc1ccccc1)c1cc(COc2ccc(F)cc2Cl)on1,6*,i,i,i,-8,i,i,i
CCOC(=O)c1ccccc1NC(=S)N1CC(C)CC(C)C1 (stereo unspecified),i,i,i,i,-7,i,i,i
Cc1nccn1CCOc1ccc(Cl)cc1,i,i,i,i,-5,·,·,·
CC1Cc2ccccc2N1C(=S)NC1CCCC1 (stereo unspecified),i,i,i,i,-13,i,i,i
Cc1cccc(NC(=O)CCSc2nnc(Cc3ccccc3)o2)c1,i,i,i,i,-10,i,i,i
Cc1cc(C(=O)CS(=O)(=O)c2ccc(Cl)cc2)cc(C)c1O,i,i,i,i,-7,·,·,·
CCC(C)(C)NC(=O)C(c1cccc(OC)c1OC)N(CCOC)C(=O)CCC(=O)Nc1cc(C)on1 (stereo unspecified),i,i,i,i,-2,·,·,·
COCCN(C(=O)CSc1nc2ccccc2c(=O)n1CCOC)c1c(N)n(Cc2ccccc2)c(=O)[nH]c1=O,i,i,i,i,-5,·,·,·
O=C(Cn1nc(C(=O)O)c2ccccc2c1=O)Nc1ccc(Cl)c(S(=O)(=O)N2CCOCC2)c1,·,i,·,·,·,·,·,·
CCCCCC(=O)O[C@]1(C(C)=O)CC[C@H]2[C@@H]3CCC4=CC(=O)CC[C@]4(C)[C@H]3CC[C@@]21C,12*,-10*,-13*,i,-5,66%*,i,45%*
COc1ccccc1C(=O)/C=C/c1ccc(N2CCCCC2)c([N+](=O)[O-])c1,i,i,-10*,i,-4,50%*,i,31%*
COc1ccc(C(=O)Nn2c(SCc3ccc([N+](=O)[O-])cc3)nc3ccccc3c2=O)cc1,i,i,-11*,i,-7,56%*,i,32%*
CCCn1nc(NC(=O)CC)c2cc3cccc(C)c3nc21,i,i,i,i,-5,·,·,·
COc1ccc(N(CCCN2C(=O)c3cccc4cccc(c34)C2=O)C(=O)c2ccncc2)cc1,i,i,i,i,-12,·,·,·
SMILES,KCNQ1 inh,KCNK3 block,KCNK9 inh,KCNQ1 act,hERG protect,KCNK9 inh conf,Kir21 sel,HEK293 Tl ctr
CSc1nc(C(=O)N2CCc3c([nH]c4ccccc34)C2c2ccccn2)cs1 (stereo unspecified),i,i,-9.7*,i,-7,49%*,i,29%*
COc1cc(CN2CCCC(C(=O)c3ccccc3SC)C2)cc(OC)c1 (stereo unspecified),i,i,i,i,-12,i,i,i
CC1CCCCN1C(=O)COC(=O)c1cc([N+](=O)[O-])ccc1N (stereo unspecified),i,i,i,i,-19,·,·,·
O=C(/C=C/c1cccc([N+](=O)[O-])c1)NCCSCc1ccc(Cl)cc1,i,i,-9*,i,-12,54%*,i,32%*
COc1ccc(N2CCN(C(=O)CSc3ncnc4scc(-c5ccc(C)cc5)c34)CC2)cc1,i,i,i,i,-11,i,i,i
Cc1ccc(NC(=O)CSCC(=O)N(C)CC(=O)Nc2cccc(F)c2)cc1,i,i,i,i,-8,·,·,·
Cc1cc(C)n(-c2nc3ccccc3nc2N2CCN(C(=O)c3ccccc3)CC2)n1,i,i,i,i,-8,i,i,i
CCOC(=O)CSc1nc2c(sc(=S)n2-c2ccccc2OC)c(=O)n1Cc1ccco1,i,i,-9.1*,i,-11,i,i,36%*
CCn1c(=O)c(CCC(=O)N2CCOCC2)c(C)c2c(C)nn(-c3ccccc3)c21,i,i,i,i,-10,i,i,i
Cc1sc2nc3c(C(=O)N4CCCC4)cc(C(=O)c4ccccc4O)cn3c(=O)c2c1C,i,i,i,i,-10,·,·,·
O=C(CSc1ncc(C(F)(F)F)cc1Cl)N1CCN(S(=O)(=O)c2ccccc2)CC1,i,i,i,i,-10,·,·,·
COc1ccc(-c2c(C)c3ccc(O)cc3oc2=O)cc1OC,i,i,i,i,-5,·,·,·
O=C1CSC(c2ccc3c(c2)OCO3)N1c1ccc(Oc2ccccc2)cc1 (stereo unspecified),i,i,-14*,i,-10,50%*,i,i
Cc1c(C(=O)NC2CCCc3ccccc32)cccc1[N+](=O)[O-] (stereo unspecified),i,i,i,i,-4,·,·,·
